Measurements: ChEMBL document CHEMBL1146568, “Xanthones and benzophenones from the stems of Garcinia multiflora” (J Nat Prod, 2003)

Tests used:
[1] = Toxicity against brine shrimp; format: organism-based; settings: artemia, in vivo; read-out: LD50 (the source's name)
[2] = tested on: Radical scavenging activity; experiment: Antioxidant activity assessed as DPPH radical scavenging activity; format: functional
Outline: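 Test sample in EtOH mixed with a 0.1 mM DPPH solution in EtOH (concentration before mixing). Absorbance read at 517 nm after 20 min. Scavenging taken as the drop in DPPH absorbance, expressed as a percentage of a DPPH control without sample. Catechin served as the positive control.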

| SMILES | LC50 [1] | IC50 [2] |
| --- | --- | --- |
| O=C(c1cccc(O)c1)c1c(O)cc(O)cc1O | > 100 µM | 66.3 µM |
| COc1cc(O)cc(O)c1C(=O)c1ccc(O)c(O)c1 | > 100 µM | 7.8 µM |
| COc1ccc2cc3[n+](cc2c1OC)CCc1cc2c(cc1-3)OCO2 [BERBERINE CHLORIDE] | 67 µM | – |
| Oc1cc(O)c2c(c1)OC(c1ccc(O)c(O)c1)C(O)C2 (configuration not stated) [CATECHIN] | – | 2.53 µM |
| CC(C)=CCC/C(C)=C/CC1(CC=C(C)C)C(=O)C(O)=Cc2oc3cc(O)cc(O)c3c(=O)c21 (configuration not stated) [GARCINIANONE A] | 7.7 µM | 107 µM |
| CC(C)=CCC/C(C)=C\CC1(CC=C(C)C)C(=O)C(O)=Cc2oc3cc(O)cc(O)c3c(=O)c21 (configuration not stated) [GARCINIANONE B] | 25.8 µM | 145 µM |
| O=C(c1ccc(O)c(O)c1)c1c(O)cc(O)cc1O [MACLURIN] | 43.1 µM | 5.3 µM |
